This is an account of results in ChEMBL document CHEMBL1122809, “Improved synthesis and antitumor activity of 2-bromo-2'-deoxyadenosine” (1984).

Test [1] has as its system L1210. As to the kind of experiment: Antitumor activity expressed percentage increase in life span was determined against inoculated L1210 leukemia cells (1*10e6) in mice by 11.3 mg/kg dosage of compound (qd (x 3), for days 1, 4, 7,10,13,16). The format is functional. As to conditions: Mus musculus. Summed up: (§1)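 L1210 cells were given intraperitoneally to female mice (~18 g). Freshly prepared drug was injected at 0.01 mL/g, dose per injection, and saline-injected controls were run. The end point was duration of survival. ILS was calculated as percent increase in mean life span over controls. Mice surviving 60 days or more counted as long-term survivors, scored as 60 days.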

Test [2] has as its system L1210. In words: Antitumor activity expressed as life span was determined against inoculated L1210 leukemia cells (1*10e5) in mice by 5.6 mg/kg dosage of compound (qd (x 3), for days 1,5,9). The class given is functional, Mus musculus. Summed up:
(§2)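 Female mice (~18 g, housed six per cage) received L1210 cells intraperitoneally on day 0. Drug was made fresh and injected at 0.01 mL/g; the stated dose is per injection. Controls received the same volume of 0.154 M NaCl. Survival was followed, with deaths assigned to tumour by necropsy or to drug toxicity by set criteria. Life span is given as mean ± SD.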

The test system of test [3] is L1210. As to the kind of experiment: Antitumor activity expressed percentage increase in life span was determined against inoculated L1210 leukemia cells (1*10e6) in mice by 30 mg/kg dosage of compound (qd (x 3), for days 1- 7). The class given is functional. The settings on record: Mus musculus. The procedure, abridged:
as §1

The test system of test [4] is L1210. As to the kind of experiment: Antitumor activity expressed as life span was determined against inoculated L1210 leukemia cells (1*10e5) in mice by 22.5 mg/kg dosage of compound (qd (x 3), for days 1,5,9). The format is functional, Mus musculus. The procedure, abridged: as §2
Test [5] has as its system L1210. In words: Antitumor activity expressed as life span was determined against inoculated L1210 leukemia cells (1*10e6) in mice by 5.6 mg/kg dosage of compound (qd (x 3), for days 1, 4, 7). The format is functional, Mus musculus. Summed up: as §2
Test [6] deals with L1210. In words: Antitumor activity expressed percentage increase in life span was determined against inoculated L1210 leukemia cells (1*10e5) in mice by 11.3 mg/kg dosage of compound (qd (x 3), for days 1, 4, 7). As to conditions: Mus musculus. The format is functional. The procedure, abridged: as §1
Test [7] deals with L1210. In words: Antitumor activity expressed percentage increase in life span was determined against inoculated L1210 leukemia cells (1*10e5) in mice by 22.5 mg/kg dosage of compound (qd (x 3), for days 1, 4, 7,10,13,16). The class given is functional. As to conditions: Mus musculus. Summed up:
as §1

The test system of test [8] is M5076. As to the kind of experiment: Antitumor activity was evaluated by measuring mean life span in tumor (M5076) inoculated mice at 22.5 mg/kg (qd3hx8),days 1-34. The class given is functional, Mus musculus. The procedure, abridged: (§3)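 Female mice of about 18 g received subcutaneous M5076 implants matching those used for serial passage. Drug was freshly prepared and injected at 0.01 mL/g every 3 h (×8) on every 3rd day from day 1 to day 34, with the dose stated per injection. Controls received 0.154 M NaCl. Groups held 18 mice (11 in one group). Mean life span was reported as mean ± SD, and tumor volume was also assessed.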

The test system of test [9] is M5076. As to the kind of experiment: Antitumor activity was evaluated by measuring mean life span in tumor (M5076) inoculated mice at 11.3 mg/kg (qd3hx8),days 1-34. The class given is functional, Mus musculus. The procedure, abridged:
as §3

Test [10] concerns L1210. As to the kind of experiment: Antitumor activity expressed as life span was determined against inoculated L1210 leukemia cells (1*10e6) in mice by 50 mg/kg dosage of compound (qd (x 3), for days 1- 7). The class given is functional, Mus musculus. The procedure, abridged: as §2
Test [11] relates to L1210. In words: Antitumor activity expressed as life span was determined against inoculated L1210 leukemia cells (1*10e5) in mice by 11.3 mg/kg dosage of compound (qd (x 3), for days 1, 4, 7). The format is functional, Mus musculus. Summed up: as §2
Test [12] relates to L1210. As to the kind of experiment: Antitumor activity expressed as life span was determined against inoculated L1210 leukemia cells (1*10e6) in mice by 11.3 mg/kg dosage of compound (qd (x 3), for days 1, 4, 7,10,13,16). The class given is functional, Mus musculus. Summed up:
as §2

Test [13] relates to L1210. As to the kind of experiment: Antitumor activity expressed as life span was determined against inoculated L1210 leukemia cells (1*10e6) in mice by 70 mg/kg dosage of compound (qd (x 3), for days 1- 7). The class given is functional, Mus musculus. The procedure, abridged:
as §2

For the next test, the system named is B16 melanoma (mouse). In words: Antitumor activity expressed percentage increase in life span was determined against inoculated B16 melanoma in mice by 22.5 mg/kg dosage of compound (qd3hx8), for days 1,4,7,10.
In test [14] the test system is L1210. As to the kind of experiment: Antitumor activity expressed percentage increase in life span was determined against inoculated L1210 leukemia cells (1*10e5) in mice by 45 mg/kg dosage of compound (qd (x 3), for days 1,5,9). The class given is functional. As to conditions: Mus musculus. Summed up:
as §1

Test [15] concerns L1210. As to the kind of experiment: Antitumor activity expressed percentage increase in life span was determined against inoculated L1210 leukemia cells (1*10e5) in mice by 45 mg/kg dosage of compound (qd (x 3), for days 1, 4, 7). The format is functional. As to conditions: Mus musculus. The procedure, abridged:
as §1

Consider `Nc1nc(Br)nc2c1ncn2[C@H]1C[C@H](O)[C@@H](CO)O1`, for which the ILS at 11.3 mg/kg was found to be 86% with L1210 [1] and 95% in the test with L1210 [6]. The Life span with L1210 [2] was 12.36 days; in the test on L1210 [4], 21.42 days; in the test with L1210 [5], 11.08 days; in the test with M5076 [8], 46.41 days; with M5076 [9], 39.72 days; with L1210 [10], 9 days. Also, the Life span in the test on L1210 [11] stood at 14.33 days; in the test with L1210 [12] it was 13.17 days; in the test with L1210 [13] it was 7 days. Also, the ILS at 30 mg/kg in the test with L1210 [3] was found to be 21%. Besides, the ILS at 22.5 mg/kg in the test with L1210 [7] amounted to 153%; with B16 melanoma (mouse), 50%. Besides, the ILS at 45 mg/kg in the test with L1210 [14] came to 387%; in the test with L1210 [15], 417%.

The ILS is how much longer treated animals lived than controls.
